Data from ChEMBL document CHEMBL1152442, “Discovery of a new template for anticancer agents: 2'-deoxy-2'-fluoro-4'-selenoarabinofuranosyl-cytosine (2'-F-4'-seleno-ara-C)” (J Med Chem, 2009).

Assays:
Type in all cases: functional, cell-based
A549 = assay: Cytotoxicity against human A549 cells by sulforhodamine B method
Procedure, shortened: (§1)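 Human tumour lines tested: colon HCT116, lung A549, stomach SNU638, breast T47D, prostate PC-3 and leukaemia K562. Growth was read out by sulforhodamine B protein staining.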

K562 = assay: Cytotoxicity against human K562 cells by sulforhodamine B method; procedure, shortened: as §1
SNU-638 = assay: Cytotoxicity against human SNU638 cells by sulforhodamine B method; procedure, shortened: as §1
HCT-116 = assay: Cytotoxicity against human HCT116 cells by sulforhodamine B method; procedure, shortened: as §1
PC-3 = assay: Cytotoxicity against human PC3 cells by sulforhodamine B method; procedure, shortened: as §1
T47D = assay: Cytotoxicity against human T47D cells by sulforhodamine B method; procedure, shortened: as §1

Row | SMILES | IC50 (A549) [nM] | IC50 (K562) [µM] | IC50 (SNU-638) [nM] | IC50 (HCT-116) [µM] | IC50 (PC-3) [µM] | IC50 (T47D) [nM]
1 | Nc1ccn([C@@H]2[Se][C@H](CO)[C@@H](O)[C@@H]2O)c(=O)n1 | 8830 | 86.6 | 4720 | 7.13 |  | 
2 | Nc1ccn([C@@H]2O[C@H](CO)[C@@H](O)C2(F)F)c(=O)n1 [GEMCITABINE] | 90 |  |  | 0.005 | 0.04 | 
3 | O=c1ccn([C@@H]2[Se][C@H](CO)[C@@H](O)[C@@H]2O)c(=O)[nH]1 | > 100000 | > 100 | > 100000 | > 100 | > 100 | > 100000
4 | Nc1ccn([C@@H]2[Se][C@H](CO)[C@@H](O)[C@@H]2F)c(=O)n1 | 470 | 0.63 | 140 | 1.1 | 0.58 | 790
5 | Nc1ccn([C@@H]2O[C@H](CO)[C@@H](O)[C@@H]2O)c(=O)n1 [CYTARABINE] | 1900 | 0.05 | 150 | 5.3 | 55.9 | 2700
6 | O=c1ccn([C@@H]2[Se][C@H](CO)[C@@H](O)[C@@H]2F)c(=O)[nH]1 | > 100000 | > 100 | > 100000 | > 100 | > 100 | > 100000
